In ChEMBL document CHEMBL1140421, “Kynurenamines as neural nitric oxide synthase inhibitors” (J Med Chem, 2005):

Assays:
[1] = biological target: Nitric oxide synthase 1 (Rattus norvegicus) (UniProt P29476); test: Percentage inhibition of rat striatal neural nitric oxide synthase (nNOS) activity at 1 mM by quantifying L-[3H]citrulline production
Procedure, shortened: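 Striatal homogenate was made in pH 7.6 Tris buffer with DTT and protease inhibitors, then spun 1000g for 5 min. Supernatant was incubated with 25 mM Tris, 1 mM DTT, 30 μM H4-biopterin, 10 μM FAD, 0.1 mM CaCl2, 10 μM L-arginine plus 50 nM L-[3H]-arginine, 0.75 mM NADPH and compound at 1 mM final in DMSO, 37 °C, 30 min. L-[3H]-citrulline separated on Dowex-50W and counted. NADPH-free blank subtracted. Three experiments in triplicate.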

[2] = biological target: Kynurenine 3-monooxygenase (Rattus norvegicus) (UniProt O88867); test: Percent activity of rat striatal kynurenine 3-hydroxylase (KYN3OH) activity at 1 mM by quantifying 3-hydroxykynurenine production
Sequence of Kynurenine 3-monooxygenase (Rattus norvegicus) (O88867 whole entry, looked up): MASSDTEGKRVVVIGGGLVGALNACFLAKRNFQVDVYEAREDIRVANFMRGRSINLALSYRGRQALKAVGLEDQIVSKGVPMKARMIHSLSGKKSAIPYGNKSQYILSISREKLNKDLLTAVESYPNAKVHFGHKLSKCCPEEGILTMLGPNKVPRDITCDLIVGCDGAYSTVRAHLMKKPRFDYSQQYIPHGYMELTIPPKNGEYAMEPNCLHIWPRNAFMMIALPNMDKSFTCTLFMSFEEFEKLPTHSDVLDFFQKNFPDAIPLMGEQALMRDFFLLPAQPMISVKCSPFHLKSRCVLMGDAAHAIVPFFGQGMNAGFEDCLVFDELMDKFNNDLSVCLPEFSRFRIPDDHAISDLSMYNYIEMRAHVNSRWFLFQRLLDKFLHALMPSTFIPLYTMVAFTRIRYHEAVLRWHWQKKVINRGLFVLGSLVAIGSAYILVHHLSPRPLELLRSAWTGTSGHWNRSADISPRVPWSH

Sequence of Nitric oxide synthase 1 (Rattus norvegicus) (P29476 whole entry): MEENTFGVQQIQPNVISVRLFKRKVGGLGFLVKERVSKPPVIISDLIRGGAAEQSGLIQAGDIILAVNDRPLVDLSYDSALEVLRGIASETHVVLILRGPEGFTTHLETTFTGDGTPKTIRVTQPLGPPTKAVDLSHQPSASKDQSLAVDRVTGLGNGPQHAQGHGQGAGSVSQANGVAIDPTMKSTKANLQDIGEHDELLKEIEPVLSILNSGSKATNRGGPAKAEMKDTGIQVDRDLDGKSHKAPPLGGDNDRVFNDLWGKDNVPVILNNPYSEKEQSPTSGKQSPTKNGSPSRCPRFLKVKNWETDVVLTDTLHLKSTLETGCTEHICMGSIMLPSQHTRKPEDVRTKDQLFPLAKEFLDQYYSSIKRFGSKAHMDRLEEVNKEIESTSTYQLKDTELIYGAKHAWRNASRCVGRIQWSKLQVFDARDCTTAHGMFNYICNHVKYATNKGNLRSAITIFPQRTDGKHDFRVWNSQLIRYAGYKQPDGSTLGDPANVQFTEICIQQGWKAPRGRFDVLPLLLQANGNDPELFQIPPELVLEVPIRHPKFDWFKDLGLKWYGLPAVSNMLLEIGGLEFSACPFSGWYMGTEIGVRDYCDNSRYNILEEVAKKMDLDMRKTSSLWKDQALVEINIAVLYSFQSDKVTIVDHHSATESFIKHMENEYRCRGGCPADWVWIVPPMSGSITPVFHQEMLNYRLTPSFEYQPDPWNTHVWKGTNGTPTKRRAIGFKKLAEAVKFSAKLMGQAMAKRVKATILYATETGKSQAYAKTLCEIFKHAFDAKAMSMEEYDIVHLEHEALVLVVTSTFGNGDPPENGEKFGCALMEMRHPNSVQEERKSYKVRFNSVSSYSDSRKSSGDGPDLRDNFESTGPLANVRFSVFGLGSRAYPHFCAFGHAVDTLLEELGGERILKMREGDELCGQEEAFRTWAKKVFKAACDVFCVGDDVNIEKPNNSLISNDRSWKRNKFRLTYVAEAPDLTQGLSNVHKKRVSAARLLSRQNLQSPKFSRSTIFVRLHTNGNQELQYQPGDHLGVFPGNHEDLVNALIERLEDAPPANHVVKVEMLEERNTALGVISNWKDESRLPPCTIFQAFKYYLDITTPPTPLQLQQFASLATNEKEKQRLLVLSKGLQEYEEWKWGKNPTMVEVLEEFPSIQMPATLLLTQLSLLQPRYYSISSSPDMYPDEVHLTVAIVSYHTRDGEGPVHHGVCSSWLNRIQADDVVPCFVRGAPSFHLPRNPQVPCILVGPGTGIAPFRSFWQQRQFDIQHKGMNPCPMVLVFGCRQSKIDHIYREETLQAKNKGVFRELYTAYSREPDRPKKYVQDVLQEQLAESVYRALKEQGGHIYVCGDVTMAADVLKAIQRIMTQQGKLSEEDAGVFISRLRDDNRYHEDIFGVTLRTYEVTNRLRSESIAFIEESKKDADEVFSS

SMILES: COc1ccc(N)c(C(=O)CCNC(=O)C2CCC2)c1
- inhibition [1]: 33.7%
- % activity [2]: 92.2%

SMILES: CCCCC(=O)NCCC(=O)c1cc(OC)ccc1N
- inhibition [1]: 39.6%
- % activity [2]: 97.2%

SMILES: Nc1ccc(Cl)cc1C(=O)CCNC(=O)c1ccccc1
- inhibition [1]: 21.7%

SMILES: COc1ccc(N)c(C(=O)CCNC(=O)C2CCCC2)c1
- inhibition [1]: 45%
- % activity [2]: 96.3%

SMILES: CC(=O)NCCC(=O)c1cc(Cl)ccc1N
- inhibition [1]: 31.7%

SMILES: COc1ccc(N)c(C(=O)CCNC(C)=O)c1
- inhibition [1]: 65.4%
- % activity [2]: 102%

SMILES: COc1ccc(N)c(C(=O)CCNC(=O)C2CC2)c1
- inhibition [1]: 40.4%
- % activity [2]: 99.9%

SMILES: CCCC(=O)NCCC(=O)c1cc(OC)ccc1N
- inhibition [1]: 42.8%

SMILES: COc1ccc(N)c(C(=O)CCNC(=O)c2ccccc2)c1
- inhibition [1]: 46.5%
- % activity [2]: 97.2%

SMILES: Nc1ccc(Cl)cc1C(=O)CCNC(=O)C1CC1
- inhibition [1]: 23.3%

SMILES: CCC(=O)NCCC(=O)c1cc(OC)ccc1N
- inhibition [1]: 50.9%
- % activity [2]: 99.4%

SMILES: COc1ccc(N)c(C(=O)CCNC(=O)C2CCCCC2)c1
- inhibition [1]: 48.2%
- % activity [2]: 99.6%
